Legend:
Assay type in all cases: functional, organism-based
Candida albicans = test: Inhibitory activity against Candida albicans
Outline: (§1)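 Microbroth dilution in YEPD (1% yeast extract, 2% peptone, 2% glucose, […]), starting inoculum A595 0.2–0.3; compounds as twofold serial dilutions down from 1 mM, growth control on same plate. Shaken at 35 °C; A595 read at addition and 2 h later. Triplicates averaged, IC50 (50% growth inhibition) calculated. Strains: C. albicans JRW #5, C. krusei WM 03,204 (clinical isolates), C. tropicalis ATCC 750.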

Pichia kudriavzevii = test: Inhibitory activity against Candida krusei; outline: as §1
Candida tropicalis = test: Inhibitory activity against Candida tropicalis; outline: as §1

Molecule	IC50 (Candida albicans; Candida albicans) [µM]	IC50 (Pichia kudriavzevii; Pichia kudriavzevii) [µM]	IC50 (Candida tropicalis; Candida tropicalis) [µM]	IC50 (Candida albicans) [µM]	IC50 (Pichia kudriavzevii) [µM]	IC50 (Candida tropicalis) [µM]
C1CCC([C@H]2OO[C@@H](C3CCCCC3)[C@H]3O[C@H]32)CC1	100	400	25			
C1=C[C@@H](C2CCCC2)OOC1	500	> 1000	250			
C1CCC([C@H]2OO[C@@H](C3CCCC3)[C@@H]3O[C@@H]32)C1	125	63	125			
C1CCC([C@H]2OOC[C@@H]3O[C@@H]32)C1	500	500	250			
C1CCC([C@H]2OOC[C@@H]3O[C@@H]32)CC1	250	500	125			
O=C(C1CCCCC1)[C@H]1O[C@H]1[C@@H](O)C1CCCCC1	250	500	63			
C1=C[C@H](C2CCCC2)OO[C@@H]1C1CCCC1	250	> 1000	125			
C1=C[C@@H](C2CCCCC2)OOC1	9.5	75	40			
C1=C[C@H](C2CCCCC2)OO[C@@H]1C1CCCCC1	> 1000	400	200			
C1CCC([C@H]2OOC[C@H]3O[C@@H]23)C1	250	300	75			
C1CC([C@H]2OO[C@@H](C3CCC3)[C@@H]3O[C@@H]32)C1	250	500	500			
C1=C[C@H](C2CCC2)OO[C@@H]1C1CCC1	125	250	125			
C1CC([C@H]2OO[C@@H](C3CCC3)[C@H]3O[C@H]32)C1	250	500	250			
C1CCC([C@H]2OO[C@@H](C3CCCCC3)[C@@H]3O[C@@H]32)CC1	100	> 1000	200			
C1CCC([C@H]2OO[C@@H](C3CCCC3)[C@H]3O[C@H]32)C1	250	125	125			
C[C@@H]1[C@H](O)[C@@H](C)/C=C/C=C/C=C/C=C/C=C/C=C/C=C/[C@H](O[C@@H]2O[C@H](C)[C@@H](O)[C@H](N)[C@@H]2O)C[C@@H]2O[C@](O)(C[C@@H](O)C[C@@H](O)[C@H](O)CC[C@@H](O)C[C@@H](O)CC(=O)O[C@H]1C)C[C@H](O)[C@H]2C(=O)O [AMPHOTERICIN B]	< 0.5	0.2	0.1			
CC(=O)N1CCN(c2ccc(OCC3COC(Cn4ccnc4)(c4ccc(Cl)cc4Cl)O3)cc2)CC1 (centres undefined) [KETOCONAZOLE]	250	100	12			
NYSTATIN				250	100	100

— ChEMBL document CHEMBL1138142, “Novel endoperoxides: synthesis and activity against Candida species” (Bioorg Med Chem Lett, 2006)
